Test results from ChEMBL document CHEMBL1125231, “Synthesis, peroxidating ability, and antineoplastic evaluation of 1-[(aminoalkyl)amino]-4-hydroxy-10-imino-9-anthracenones” (J Med Chem, 1991).
Converted amounts (≈) assume the structure as drawn.

Legend:
[1] = tested on: P388; assay: In vivo inhibitory activity against P388 murine leukemia cells and the ratio of medium survival time expressed as percent of untreated controls (%T/C) at doses of 60,30mg/kg (7/7*); type: functional, Mus musculus
[2] = The capacity to stimulate NADH oxidation was determined.; type: functional
Procedure, shortened: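 Cell-free NADH oxidation in 1 mL of 0.05 M Tris-HCl, pH 7.2, with 100 µM compound (hydrochloride), 100 µM NADH and 1 unit/mL NADH dehydrogenase. NADH consumption started by adding the enzyme. Rate expressed as µmol/min.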

[3] = tested on: P388; assay: In vivo inhibitory activity against P388 murine leukemia cells and the ratio of medium survival time expressed as percent of untreated controls (%T/C) at dose of 15 mg/kg (7/7*); type: functional, Mus musculus
[4] = tested on: P388; assay: In vivo inhibitory activity against P388 murine leukemia cells and the ratio of medium survival time expressed as percent of untreated controls (%T/C) at dose of 3.78, 1.87 mg/kg (7/7*); type: functional, Mus musculus
[5] = tested on: P388; assay: In vivo inhibitory activity against P388 murine leukemia cells and the ratio of medium survival time expressed as percent of untreated controls (%T/C) at dose of 7.5 mg/kg (7/7*); type: functional, Mus musculus
[6] = tested on: L1210; assay: Effective concentration against inhibition of L1210 mouse leukemia cells in tissue culture; type: functional, cell-based
Procedure, shortened: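 L1210 mouse leukemia cells seeded at 0.05 × 10^6 cells/mL. Compounds, as hydrochlorides dissolved in 50% ethanol, added at four concentrations. Growth over 48 h measured by cellular protein content. EC50 taken as the concentration giving 50% inhibition of 48-h growth.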

[7] = tested on: P388; assay: In vivo inhibitory activity against P388 murine leukemia cells and the ratio of medium survival time expressed as percent of untreated controls (%T/C) at doses of 10,5,2,5 mg/kg (7/7*); type: functional, Mus musculus
[8] = tested on: P388; assay: In vivo inhibitory activity against P388 murine leukemia cells and the ratio of medium survival time expressed as percent of untreated controls (%T/C) at dose of 80 mg/kg (7/7*); type: functional, Mus musculus
[9] = tested on: P388; assay: In vivo inhibitory activity against P388 murine leukemia cells and the ratio of medium survival time expressed as percent of untreated controls (%T/C) at doses of 40,20mg/kg (7/7*); type: functional, Mus musculus
[10] = tested on: P388; assay: In vivo inhibitory activity against P388 murine leukemia cells and the ratio of medium survival time expressed as percent of untreated controls (%T/C) at dose of 10 mg/kg (7/7*); type: functional, Mus musculus
[11] = tested on: P388; assay: In vivo inhibitory activity against P388 murine leukemia cells and the ratio of medium survival time expressed as percent of untreated controls (%T/C) at dose of 2.5 mg/kg (7/7*); type: functional, Mus musculus
[12] = tested on: P388; assay: In vivo inhibitory activity against P388 murine leukemia cells and the ratio of medium survival time expressed as percent of untreated controls (%T/C) at dose of 5 mg/kg (7/7*); type: functional, Mus musculus
[13] = tested on: P388; assay: In vivo inhibitory activity against P388 murine leukemia cells and the ratio of medium survival time expressed as percent of untreated controls (%T/C) at doses of 80,40,20mg/kg (7/7*); type: functional, Mus musculus
[14] = tested on: P388; assay: In vivo inhibitory activity against P388 murine leukemia cells and the ratio of medium survival time expressed as percent of untreated controls (%T/C) at dose of 10 mg/kg (6/6*); type: functional, Mus musculus
[15] = tested on: P388; assay: In vivo inhibitory activity against P388 murine leukemia cells and the ratio of medium survival time expressed as percent of untreated controls (%T/C) at dose of 2.5 mg/kg (6/6*); type: functional, Mus musculus
[16] = tested on: P388; assay: In vivo inhibitory activity against P388 murine leukemia cells and the ratio of medium survival time expressed as percent of untreated controls (%T/C) at dose of 5 mg/kg (6/6*); type: functional, Mus musculus
[17] = tested on: P388; assay: In vivo inhibitory activity against P388 murine leukemia cells and the ratio of medium survival time expressed as percent of untreated controls (%T/C) at dose of 80 mg/kg (5/6*); type: functional, Mus musculus
[18] = tested on: P388; assay: In vivo inhibitory activity against P388 murine leukemia cells and the ratio of medium survival time expressed as percent of untreated controls (%T/C) at dose of 20 mg/kg (6/6*); type: functional, Mus musculus
[19] = tested on: P388; assay: In vivo inhibitory activity against P388 murine leukemia cells and the ratio of medium survival time expressed as percent of untreated controls (%T/C) at dose of 40 mg/kg (6/6*); type: functional, Mus musculus
[20] = tested on: P388; assay: In vivo inhibitory activity against P388 murine leukemia cells and the ratio of medium survival time expressed as percent of untreated controls (%T/C) at dose of 12.5 mg/kg (7/7*); type: functional, Mus musculus
[21] = tested on: P388; assay: In vivo inhibitory activity against P388 murine leukemia cells and the ratio of medium survival time expressed as percent of untreated controls (%T/C) at dose of 25 mg/kg (7/7*); type: functional, Mus musculus
[22] = tested on: P388; assay: In vivo inhibitory activity against P388 murine leukemia cells and the ratio of medium survival time expressed as percent of untreated controls (%T/C) at dose of 50 mg/kg (7/7*); type: functional, Mus musculus
[23] = tested on: P388; assay: In vivo inhibitory activity against P388 murine leukemia cells and the ratio of medium survival time expressed as percent of untreated controls (%T/C) at doses of 6.25,3.12,1.56mg/kg (7/7*); type: functional, Mus musculus
[24] = tested on: P388; assay: In vivo inhibitory activity against P388 murine leukemia cells and the ratio of medium survival time expressed as percent of untreated controls (%T/C) at dose of 12.5 mg/kg (6/6*); type: functional, Mus musculus
[25] = tested on: P388; assay: In vivo inhibitory activity against P388 murine leukemia cells and the ratio of medium survival time expressed as percent of untreated controls (%T/C) at dose of 3.12 mg/kg (6/6*); type: functional, Mus musculus
[26] = tested on: P388; assay: In vivo inhibitory activity against P388 murine leukemia cells and the ratio of medium survival time expressed as percent of untreated controls (%T/C) at dose of 25 mg/kg (6/6*); type: functional, Mus musculus
[27] = tested on: P388; assay: In vivo inhibitory activity against P388 murine leukemia cells and the ratio of medium survival time expressed as percent of untreated controls (%T/C) at dose of 6.25 mg/kg (6/6*); type: functional, Mus musculus

CN(C)CCNc1ccc(O)c2c1C(=O)c1ccccc1C2=O
T/C [1]: 117%
NADH oxidation [2]: 25.7 µM/min
T/C [3]: 109%
T/C [4]: 91%
T/C [5]: 100%
EC50 [6]: 0.33 µg/mL (≈ 1.06 µM)

COc1cccc2c1C(=N)c1c(O)ccc(NCCNCCO)c1C2=O
EC50 [6]: 2.8 µg/mL (≈ 7.88 µM)

CN(C)CCNc1ccc(O)c2c1C(=O)c1ccccc1C2=N
T/C [7]: 92%
T/C [8]: 125%
T/C [9]: 100%
NADH oxidn [2]: 17.7 µM/min
EC50 [6]: 2.21 µg/mL (≈ 7.14 µM)

N=C1c2ccccc2C(=O)c2c(NCCNCCO)ccc(O)c21
T/C [10]: 150%
T/C [11]: 120%
NADH oxidn [2]: 19.3 µM/min
T/C [12]: 130%
T/C [13]: 160%
EC50 [6]: 1.43 µg/mL (≈ 4.4 µM)

NCCNc1ccc(O)c2c1C(=O)c1ccccc1C2=O
NADH oxidation [2]: 25.7 µM/min
EC50 [6]: 0.24 µg/mL (≈ 0.85 µM)

N=C1c2ccccc2C(=O)c2c(NCCN)ccc(O)c21
T/C [14]: 118%
T/C [15]: 100%
T/C [16]: 109%
T/C [17]: 55%
NADH oxidn [2]: 20.9 µM/min
EC50 [6]: 0.89 µg/mL (≈ 3.16 µM)
T/C [18]: 109%
T/C [19]: 118%

O=C1c2ccccc2C(=O)c2c(NCCNCCO)ccc(O)c21
T/C [20]: 109%
T/C [21]: 117%
NADH oxidation [2]: 28.9 µM/min
T/C [22]: 127%
T/C [23]: 100%
EC50 [6]: 0.27 µg/mL (≈ 0.827 µM)

O=C1c2ccccc2C(=O)c2c(NCCNCCO)ccc(NCCNCCO)c21 [AMETANTRONE]
T/C [24]: 300%
T/C [25]: 190%
T/C [26]: 200%
NADH oxidation [2]: 28.9 µM/min
T/C [27]: 210%
EC50 [6]: 0.21 µg/mL (≈ 0.509 µM)
